# Experimental data: PubChem BioAssay
# The source made the active and inactive calls.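 How the source made its calls, unless noted: active means GFP response above 150% of the DMSO level; inconclusive means fewer than 70 events counted for a yeast strain; inactive means the rest.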
# How the values were obtained:
# [1] = RPL19A-GFP modulators, yeast TOR pathway, confirmation, cell-based, S. cerevisiae, flow cytometry, cherry picks, mother/daughter gates (AID 2270;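 active means GFP response below 50% of the DMSO control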); settings: S. cerevisiae RPL19A-GFP strain, 3 h, at 10 µM, stronger effect = lower value, 100 = same GFP as DMSO wells
# [2] = LAP4-GFP expression modulators in yeast, confirmation, cell-based, cherry picks, flow cytometry, mother/daughter gates (AID 2271;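 active means GFP response above 150% of the DMSO control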;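 further: ratio of sample to DMSO plate mean so 100% equals DMSO level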); settings: S. cerevisiae LAP4-GFP strain, 3 h, at 10 µM, stronger effect = higher value, 100 means same as DMSO control
# Summary of the method: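 System: Alexa 633-stained baker's yeast GFP-fusion strain; quantity: 0.2 OD600 cells; timing: compound exposure 3 h at 30 °C, end-over-end rotation; detection: HT flow cytometry, GFP fluorescence channel; measure: per-gate (all, mother, daughter) GFP response vs DMSO; control set: DMSO-only negative wells, rapamycin 400 ng/mL positive wells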
# [3] = modulators of MEP2-GFP levels in yeast, confirmation, S. cerevisiae, flow cytometry GFP, cherry picks (AID 2272;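 active means GFP response above 150% of the DMSO control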;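 further: ratio of well signal to plate DMSO mean so 100% equals DMSO level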); settings: S. cerevisiae MEP2-GFP strain, 3 h, at 10 µM, stronger effect = higher value
# [4] = AGP1-GFP expression modulators, hit retest, confirmation, cell-based, flow cytometry, S. cerevisiae, cherry picks (AID 2273);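 further: median GFP channel fluorescence over the whole cell population gate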; settings: S. cerevisiae AGP1-GFP strain, 3 h, at 10 µM
# [5] = modulators of CIT2-GFP expression in yeast, confirmation, S. cerevisiae, GFP fusion, cherry picks, mother/daughter gates (AID 2274); settings: S. cerevisiae CIT2-GFP strain, flow cytometry, 3 h, at 10 µM, stronger effect = higher value
# [6] = measured here: daughter cell gate
# [7] = measured here: mother cell gate
# [8] = measured here: daughter cell gate response
# [9] = measured here: mother cell gate response
SMILES,GFP response vs DMSO [1],"GFP response vs DMSO [1, 6] [%]","GFP response vs DMSO [1, 7] [%]",GFP response relative to DMSO [2],"GFP response relative to DMSO [2, 8] [%]","GFP response relative to DMSO [2, 9] [%]",GFP response vs DMSO [3],"GFP response, % of DMSO [4]","GFP response, % of DMSO [5]","GFP response, % of DMSO [5, 6] [%]","GFP response, % of DMSO [5, 7] [%]"
Cc1cccc(C(=O)Nc2ccc(O)cc2)c1,97.6% (inactive),97,97.3,100% (inactive),99,101,108% (inactive),104% (inactive),103% (inactive),101,104
O=S1(=O)Nc2c(ccc3cccnc23)-c2ccccc21,89.9% (inactive),91.7,103,124% (inactive),104,163,112% (inactive),103% (inactive),111% (inactive),108,113
COc1ccccc1-c1nnc(NC(=O)c2ccc(S(=O)(=O)N(C)C)cc2)o1,99.2% (inactive),98.6,98.7,111% (inactive),112,109,119% (inactive),93.3% (inactive),105% (inactive),106,106
O=C(O)CCC(=O)Nc1ccc(S(=O)(=O)c2ccc(NC(=O)CCC(=O)O)cc2)cc1,98.5% (inactive),100,97.7,102% (inactive),97.5,102,106% (inactive),100% (inactive),98.6% (inactive),99.3,99.3
Cc1ccc(C2CC(c3ccco3)=NN2S(C)(=O)=O)cc1 (centres undefined),97.2% (inactive),97,97.1,105% (inactive),102,104,106% (inactive),93.8% (inactive),96.4% (inactive),98.3,95.6
CN1CCSc2ccc(C(=O)Nc3cccc(F)c3)cc21,95.2% (inactive),91.8,96.7,120% (inactive),115,121,99.5% (inactive),97.8% (inactive),92.1% (inactive),89,91
O=c1cc(-c2c(F)c(F)c(F)c(F)c2F)oc2c(F)c(F)c(F)c(F)c12,105% (inactive),101,101,145% (inactive),120,145,131% (inactive),113% (inactive),132% (inactive),119,118
Cc1cccc(Nc2nc(-c3ccccn3)cs2)n1,77.9% (inactive),104,66.6,137% (inactive),138,120,110% (inactive),89.8% (inactive),100% (inactive),121,83.7
C=CCOc1cccc(C(=O)/C=C2/C(=O)Nc3ccccc32)c1,102% (inactive),97.9,98.8,114% (inactive),107,117,112% (inactive),105% (inactive),102% (inactive),103,98.1
CCOc1ccccc1/C=C/C(=O)c1ccc(Cl)cc1,98.2% (inactive),97.1,98.5,99.2% (inactive),99.2,97.2,98.3% (inactive),102% (inactive),103% (inactive),103,102
Cc1[nH][nH]c(=O)c1C(c1ccc(N(C)C)c(Br)c1)c1c(C)[nH][nH]c1=O,99.3% (inactive),98,99.2,116% (inactive),115,114,104% (inactive),105% (inactive),96.4% (inactive),96.4,94.5
Cc1cccc(CSCc2ccc(C(=O)NC(C)C)o2)c1,101% (inactive),98.1,101,99.5% (inactive),95.9,99.4,96.8% (inactive),101% (inactive),102% (inactive),103,99.3
Cc1ccc(Oc2nc(-c3ccccn3)nc3ccccc23)cc1,98.2% (inactive),94.7,97.8,110% (inactive),107,110,103% (inactive),92.2% (inactive),91.5% (inactive),92,90.7
N/C(=N\OC(=O)c1cccc(Br)c1)c1ccccc1,97.2% (inactive),96.4,93.6,137% (inactive),123,143,105% (inactive),64.6% (inactive),140% (inactive),121,140
COc1ccc(/C=N/c2c(-c3ccco3)nc3ccccn23)cc1OC,97.8% (inactive),98.5,98.6,95.3% (inactive),96.5,93.6,102% (inactive),98.9% (inactive),101% (inactive),100,100
CCOC(=O)C(=CNNc1ccccc1)C(=O)OCC,106% (inactive),105,105,136% (inactive),133,140,113% (inactive),102% (inactive),103% (inactive),101,103
Cc1[nH]n(-c2ccccc2)c(=O)c1C(c1ccccc1[N+](=O)[O-])C(C#N)C#N (centres undefined),106% (inactive),84.6,98.8,192% (active),168,195,112% (inactive),98.9% (inactive),98.4% (inactive),113,81.8

SMILES,GFP response vs DMSO [1],"GFP response vs DMSO [1, 6] [%]","GFP response vs DMSO [1, 7] [%]",GFP response relative to DMSO [2],"GFP response relative to DMSO [2, 8] [%]","GFP response relative to DMSO [2, 9] [%]",GFP response vs DMSO [3],"GFP response, % of DMSO [4]","GFP response, % of DMSO [5]","GFP response, % of DMSO [5, 6] [%]","GFP response, % of DMSO [5, 7] [%]"
CNC(=O)c1c(O)c2cccc3c2n(c1=O)CC3,102% (inactive),99.1,103,94.2% (inactive),90.7,94.6,97.5% (inactive),100% (inactive),93.5% (inactive),90.9,93.3
CCCCNc1c(-c2ccc(SC(C)CC)cc2)nc2ccccn12 (centres undefined),94.2% (inactive),88.6,95.8,120% (inactive),114,124,109% (inactive),93.3% (inactive),92.6% (inactive),89.9,91.4
Cc1ccc(NC(=O)COc2ccc(Br)cc2C)cc1,99.5% (inactive),97.3,100,107% (inactive),102,104,104% (inactive),96.7% (inactive),97.8% (inactive),98.3,95.6
COc1ccc([N+](=O)[O-])c(S(=O)(=O)c2ccccc2)n1,93.7% (inactive),95.8,90.8,195% (active),170,204,112% (inactive),113% (inactive),86% (inactive),96.8,75.8
N#Cc1cc(Sc2ccccn2)c([N+](=O)[O-])cc1C#N,107% (inactive),110,106,121% (inactive),123,118,143% (inactive),106% (inactive),123% (inactive),125,120
Cn1cnnc1SCC(=O)Nc1nc(-c2ccc(F)cc2)cs1,100% (inactive),99.1,101,97% (inactive),95.9,97.3,103% (inactive),99.4% (inactive),102% (inactive),103,102
CCc1nn2c(N3CCOCC3)cc(C)nc2c1-c1ccc(F)cc1,99.8% (inactive),99.8,98.4,104% (inactive),104,104,106% (inactive),98.6% (inactive),95.8% (inactive),101,94.9
Cc1cccc(NC(=O)c2ccc([N+](=O)[O-])o2)c1,103% (inactive),105,101,126% (inactive),115,125,106% (inactive),96.2% (inactive),105% (inactive),106,101
O=C(NC(c1ccccc1)C(Cl)Cl)c1ccccc1 (centres undefined),94.7% (inactive),98.4,92.9,97.7% (inactive),104,93.4,128% (inactive),125% (inactive),107% (inactive),108,106
COc1ccc(-c2nc(N)n(C(C)=O)n2)cc1,103% (inactive),102,104,95% (inactive),97.2,95.2,102% (inactive),97.4% (inactive),110% (inactive),110,111
O=C(COc1ccc(F)cc1Cl)Nc1nc(-c2ccccn2)cs1,98% (inactive),94.7,97.1,132% (inactive),132,137,110% (inactive),98.8% (inactive),94.4% (inactive),97.6,89.3
COc1cc(NC(=O)c2ccc(F)cc2)ccc1NC(=O)c1cc2ccccc2o1,98% (inactive),99.1,94.3,96.1% (inactive),96.6,96.2,101% (inactive),102% (inactive),94.7% (inactive),96.8,94.7
Cc1nn(Cc2ccccc2Cl)c(C)c1C(=O)NCc1ccco1,99.3% (inactive),101,98.8,97.7% (inactive),101,98.4,99.3% (inactive),99.3% (inactive),98.6% (inactive),99.3,100
O=C(N/N=C/c1ccccn1)c1sc2ccccc2c1Cl,103% (inactive),94,103,118% (inactive),114,126,114% (inactive),99.3% (inactive),84.7% (inactive),88.9,82.8
C=CCn1cc(/C=C/c2cc[n+](C)cc2)c2ccccc21,102% (inactive),99.6,103,108% (inactive),107,108,120% (inactive),97.8% (inactive),125% (inactive),119,127
Cc1cc(N)ccc1NC(=O)c1ccccc1,101% (inactive),99.6,102,98.2% (inactive),99.1,98.4,105% (inactive),103% (inactive),100% (inactive),101,101
CC(=O)NC1(C(F)(F)F)C(=O)Nc2c1c(=O)[nH]c(=O)n2CCc1ccccc1 (centres undefined),99.6% (inactive),98.4,98.6,97% (inactive),97.5,97.3,107% (inactive),95.7% (inactive),88.6% (inactive),90.2,88.2
